What was measured:
Type in all cases: functional
[1] = Growth inhibition of human HCT15 cells assessed as cell growth at 10 uM incubated for 48 hrs by sulforhodamine B assay relative to control; conditions: HCT-15, 48 h, read-out: Activity
Outline: (§1)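 Run in the standard NCI 60-cell-line screen. Cells were exposed to drug for two days, and the read-out was sulforhodamine B staining. Compound was tested at a single final concentration of 10 µM in every line, and results are reported as growth percent.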

SR = assay: Growth inhibition of human SR cells assessed as cell growth at 10 uM incubated for 48 hrs by sulforhodamine B assay relative to control; conditions: read-out: Activity; outline: as §1
[2] = Growth inhibition of human COLO205 cells incubated for 48 hrs by sulforhodamine B assay; conditions: COLO 205, 48 h
Outline: (§2)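 NCI 60-cell-line panel, standard protocol. Cells exposed to compound for two days, growth read by sulforhodamine B staining. Tested at five 10-fold dilutions, top concentration 100 µM, to give dose-response curves.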

[3] = Growth inhibition of human PC3 cells incubated for 48 hrs by sulforhodamine B assay; conditions: PC-3, 48 h; outline: as §2
[4] = Growth inhibition of human HOP62 cells incubated for 48 hrs by sulforhodamine B assay; conditions: HOP-62, 48 h; outline: as §2
[5] = Growth inhibition of human BT549 cells assessed as cell growth at 10 uM incubated for 48 hrs by sulforhodamine B assay relative to control; conditions: BT-549, 48 h, read-out: Activity; outline: as §1
NCI-H522 = assay: Growth inhibition of human NCI-H522 cells assessed as cell growth at 10 uM incubated for 48 hrs by sulforhodamine B assay relative to control; conditions: NCI-H522, 48 h, read-out: Activity; outline: as §1
[6] = Growth inhibition of human SF295 cells incubated for 48 hrs by sulforhodamine B assay; conditions: SF-295, 48 h; outline: as §2
[7] = Growth inhibition of human HCT15 cells incubated for 48 hrs by sulforhodamine B assay; conditions: HCT-15, 48 h; outline: as §2
MDA-MB-468 [8] = assay: Growth inhibition of human MDA-MB-468 cells incubated for 48 hrs by sulforhodamine B assay; conditions: MDA-MB-468, 48 h; outline: as §2
[9] = Growth inhibition of human SF539 cells incubated for 48 hrs by sulforhodamine B assay; conditions: SF-539, 48 h; outline: as §2
[10] = Growth inhibition of human HOP92 cells incubated for 48 hrs by sulforhodamine B assay; conditions: HOP-92, 48 h; outline: as §2
[11] = Growth inhibition of human SNB19 cells incubated for 48 hrs by sulforhodamine B assay; conditions: SNB-19, 48 h
Outline: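 Tested in the standard NCI 60-cell-line protocol with two-day drug exposure and a sulforhodamine B endpoint. Compounds were first screened at a single final concentration of 10 µM, reported as growth percent. They were then run as five 10-fold dilutions starting from a high concentration of 100 µM to give dose-response curves.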

[12] = Growth inhibition of human OVCAR4 cells incubated for 48 hrs by sulforhodamine B assay; conditions: OVCAR-4, 48 h; outline: as §2
[13] = Growth inhibition of human OVCAR5 cells assessed as cell growth at 10 uM incubated for 48 hrs by sulforhodamine B assay relative to control; conditions: OVCAR-5, 48 h, read-out: Activity; outline: as §1
[14] = Growth inhibition of human HL-60(TB) cells incubated for 48 hrs by sulforhodamine B assay; conditions: HL-60, 48 h; outline: as §2
M14 = assay: Growth inhibition of human M14 cells assessed as cell growth at 10 uM incubated for 48 hrs by sulforhodamine B assay relative to control; conditions: M14, 48 h, read-out: Activity; outline: as §1
[15] = Growth inhibition of human DU145 cells incubated for 48 hrs by sulforhodamine B assay; conditions: DU-145, 48 h; outline: as §2
[16] = Growth inhibition of human OVCAR3 cells incubated for 48 hrs by sulforhodamine B assay; conditions: OVCAR-3, 48 h; outline: as §2
Malme-3M = assay: Growth inhibition of human MALME-3M cells assessed as cell growth at 10 uM incubated for 48 hrs by sulforhodamine B assay relative to control; conditions: read-out: Activity; outline: as §1
MDA-MB-468 [17] = assay: Growth inhibition of human MDA-MB-468 cells assessed as cell growth at 10 uM incubated for 48 hrs by sulforhodamine B assay relative to control; conditions: MDA-MB-468, 48 h, read-out: Activity; outline: as §1
ACHN = assay: Growth inhibition of human ACHN cells incubated for 48 hrs by sulforhodamine B assay; outline: as §2
[18] = Growth inhibition of human RPMI8226 cells incubated for 48 hrs by sulforhodamine B assay; conditions: RPMI-8226, 48 h; outline: as §2
K562 = assay: Growth inhibition of human K562 cells incubated for 48 hrs by sulforhodamine B assay; conditions: K562, 48 h; outline: as §2
SK-MEL-5 = assay: Growth inhibition of human SK-MEL-5 cells assessed as cell growth at 10 uM incubated for 48 hrs by sulforhodamine B assay relative to control; conditions: SK-MEL-5, 48 h, read-out: Activity; outline: as §1
[19] = Growth inhibition of human HCC2998 cells assessed as cell growth at 10 uM incubated for 48 hrs by sulforhodamine B assay relative to control; conditions: HCC 2998, 48 h, read-out: Activity
Outline: (§3)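 Single-dose screen in the NCI 60-cell-line panel at one final concentration of 10 µM. Two-day drug exposure with a sulforhodamine B endpoint. Values are growth percent for each cell line.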

[20] = Growth inhibition of human SF268 cells incubated for 48 hrs by sulforhodamine B assay; conditions: SF-268, 48 h; outline: as §2
[21] = Growth inhibition of human SNB75 cells assessed as cell growth at 10 uM incubated for 48 hrs by sulforhodamine B assay relative to control; conditions: SNB-75, 48 h, read-out: Activity; outline: as §1
[22] = Growth inhibition of human OVCAR4 cells assessed as cell growth at 10 uM incubated for 48 hrs by sulforhodamine B assay relative to control; conditions: OVCAR-4, 48 h, read-out: Activity; outline: as §1
[23] = Growth inhibition of human HL-60(TB) cells assessed as cell growth at 10 uM incubated for 48 hrs by sulforhodamine B assay relative to control; conditions: HL-60, 48 h, read-out: Activity; outline: as §3
[24] = read-out: pLC50 (the source's name) (converted)

SMILES: C/C(=C\C(=O)O[C@H]1[C@@H]2[C@H](C)CC[C@H]2[C@]2(C)O[C@@]1(C(C)C)C[C@H]2NC(=O)CO)c1ccccc1
- growth at 10 µM [1]: 100%
- growth at 10 µM (SR): 117%
- GI50 [2]: 22.9 µM
- CC50 [2, 24]: > 100 µM
- TGI ([2]; read-out: pTGI (converted)): 83.2 µM
- GI50 [3]: 18.6 µM
- CC50 [3, 24]: > 100 µM
- TGI ([3]; read-out: pTGI (converted)): > 100 µM
- GI50 [4]: 43.7 µM
- LC50 [4]: > 100 µM
- TGI ([4]; read-out: pTGI (converted)): > 100 µM
- growth at 10 µM [5]: 117%
- growth at 10 µM (NCI-H522): 92.5%
- GI50 [6]: 36.3 µM
- LC50 (concentration causing 50% net cell kill) [6]: > 100 µM
- TGI ([6]; read-out: pTGI (converted)): > 100 µM
- GI50 [7]: 34.7 µM
- LC50 [7]: > 100 µM
- TGI ([7]; read-out: pTGI (converted)): > 100 µM
- GI50 (MDA-MB-468 [8]): 28.8 µM
- CC50 (MDA-MB-468 [8]; [24]): > 100 µM
- TGI (MDA-MB-468 [8]; read-out: pTGI (converted)): > 100 µM
- GI50 [9]: 49 µM
- LC50 [9]: > 100 µM
- TGI ([9]; read-out: pTGI (converted)): > 100 µM
- GI50 [10]: 21.9 µM
- LC50 [10]: > 100 µM
- TGI ([10]; read-out: pTGI (converted)): 81.3 µM
- GI50 [11]: 74.1 µM
- CC50 [11, 24]: > 100 µM
- TGI ([11]; read-out: pTGI (converted)): > 100 µM
- GI50 [12]: 35.5 µM
- LC50 (concentration killing 50% of cells) [12]: > 100 µM
- TGI ([12]; read-out: pTGI (converted)): > 100 µM
- growth at 10 µM [13]: 119%
- GI50 [14]: 17.8 µM
- CC50 [14, 24]: > 100 µM
- TGI ([14]; read-out: pTGI (converted)): 61.7 µM
- growth at 10 µM (M14): 100%
- GI50 [15]: 60.3 µM
- CC50 [15, 24]: > 100 µM
- TGI ([15]; read-out: pTGI (converted)): > 100 µM
- GI50 [16]: 32.4 µM
- LC50 [16]: > 100 µM
- TGI ([16]; read-out: pTGI (converted)): 93.3 µM
- growth at 10 µM (Malme-3M): 95.9%
- growth at 10 µM (MDA-MB-468 [17]): 101%
- GI50 (ACHN): 3.31 µM
- LC50 (concentration killing 50% of cells) (ACHN): > 100 µM
- TGI (ACHN; read-out: pTGI (converted)): 16.2 µM
- GI50 [18]: 19.5 µM
- CC50 [18, 24]: > 100 µM
- TGI ([18]; read-out: pTGI (converted)): 56.2 µM
- GI50 (K562): 31.6 µM
- CC50 (K562; [24]): > 100 µM
- TGI (K562; read-out: pTGI (converted)): > 100 µM
- growth at 10 µM (SK-MEL-5): 101%
- growth at 10 µM [19]: 104%
- GI50 [20]: 26.9 µM
- LC50 (lethal concentration, 50% net cell kill) [20]: > 100 µM
- TGI ([20]; read-out: pTGI (converted)): > 100 µM
- growth at 10 µM [21]: 102%

SMILES: CC(C)[C@@]12C[C@@H](NC(=O)CF)[C@@](C)(O1)[C@@H]1CC[C@@H](C)[C@H]1[C@@H]2OC(=O)/C=C/c1ccccc1
- growth at 10 µM [1]: 103%
- growth at 10 µM (SR): 85.5%
- growth at 10 µM [22]: 105%
- growth at 10 µM [5]: 111%
- growth at 10 µM (NCI-H522): 103%
- growth at 10 µM [13]: 102%
- growth at 10 µM (M14): 96.7%
- growth at 10 µM (Malme-3M): 106%
- growth at 10 µM (SK-MEL-5): 110%
- growth at 10 µM [19]: 107%
- growth at 10 µM [23]: 105%
- growth at 10 µM [21]: 87.9%

Reference: ChEMBL document CHEMBL3804761, “Synthesis of a stable and orally bioavailable englerin analogue” (Bioorg Med Chem Lett, 2016)
